Measurements from ChEMBL document CHEMBL4622994, “Facile Synthesis of Aminomethyl Phosphinate Esters as Serine Protease Inhibitors with Primed Site Interaction” (ACS Med Chem Lett, 2020).
Active and inactive are the calls of the source. The rule behind the calls is not given here.

Tests used:
[1] = organism: Bos taurus; experiment: Inhibition of bovine chymotrypsin at 100 uM preincubated for 30 mins followed by FP-rhodamine addition measured after 30 mins by fluorescence assay
In short: (§1)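 Competitive activity-based protein profiling. Enzyme was treated with compound at 100 μM, or with DMSO control. Residual active enzyme was then labeled with the general serine hydrolase activity-based probe FP-rhodamine and detected by fluorescent labeling.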

[2] = organism: Sus scrofa; details: 100 uM
[3] = Inhibition of porcine pancreatic elastase using flurogenic substrate as elastase substrate V by fluorescence assay; parameters: species or system Sus scrofa
In short: (§2)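 Progress-curve inhibition kinetics for irreversible covalent inhibitors, fitted to a two-step model: reversible non-covalent binding, then irreversible reaction with the enzyme. kinact is the rate constant of the irreversible step at infinite inhibitor concentration. KI is the inhibitor concentration giving an observed rate constant of 1/2 kinact. The kinact/KI ratio expresses overall potency. Inhibitors were tested as diastereomer mixtures; the dilution series spanned 200 to 26.7 μM.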

[4] = target: T1, Neutrophil elastase (Homo sapiens) (UniProt P08246); experiment: Inhibition of human neutrophil Elastase at 100 uM preincubated for 30 mins followed by FP-rhodamine addition measured after 30 mins by fluorescence assay; in short: as §1
T1 sequence (whole entry): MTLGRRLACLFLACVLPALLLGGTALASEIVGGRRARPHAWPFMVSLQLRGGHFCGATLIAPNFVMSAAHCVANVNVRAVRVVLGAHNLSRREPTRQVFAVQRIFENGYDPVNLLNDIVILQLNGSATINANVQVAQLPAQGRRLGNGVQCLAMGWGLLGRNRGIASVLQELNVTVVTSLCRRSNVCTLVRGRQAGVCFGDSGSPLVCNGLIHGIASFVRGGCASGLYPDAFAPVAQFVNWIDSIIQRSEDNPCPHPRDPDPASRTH

[5] = target: T2, Neutrophil elastase (Homo sapiens, UniProt P08246); experiment: Inhibition of human neutrophil elastase using flurogenic substrate as elastase substrate V by fluorescence assay; in short: as §2
T2 sequence (P08246 whole entry): T1 sequence (whole entry)

[6] = Inhibition of bovine chymotrypsin using flurogenic substrate as chymotrypsin substrate 2 by fluorescence assay; parameters: species or system Bos taurus; in short: as §2
[7] = organism: Bos taurus; experiment: Inhibition of bovine chymotrypsin assessed as ratio of Kinact to Ki using flurogenic substrate as chymotrypsin substrate 2 by fluorescence assay; in short: as §2
[8] = organism: Bos taurus; experiment: Inhibition of bovine chymotrypsin assessed as inactivation constant using flurogenic substrate as chymotrypsin substrate 2 by fluorescence assay; in short: as §2
[9] = organism: Sus scrofa; experiment: Inhibition of porcine pancreatic elastase assessed as ratio of Kinact to Ki using flurogenic substrate as elastase substrate V by fluorescence assay; in short: as §2
[10] = target: T1, Neutrophil elastase (Homo sapiens); experiment: Inhibition of human neutrophil Elastase assessed as ratio of Kinact to Ki using flurogenic substrate as elastase substrate V by fluorescence assay; in short: as §2
[11] = target: T1, Neutrophil elastase (Homo sapiens); experiment: Inhibition of human neutrophil Elastase assessed as inactivation constant using flurogenic substrate as elastase substrate V by fluorescence assay; in short: as §2
[12] = target: T3, Cathepsin G (Homo sapiens) (UniProt P08311); experiment: Inhibition of human cathepsin G at 100 uM preincubated for 30 mins followed by FP-rhodamine addition measured after 30 mins by fluorescence assay; in short: as §1
T3 sequence (whole entry): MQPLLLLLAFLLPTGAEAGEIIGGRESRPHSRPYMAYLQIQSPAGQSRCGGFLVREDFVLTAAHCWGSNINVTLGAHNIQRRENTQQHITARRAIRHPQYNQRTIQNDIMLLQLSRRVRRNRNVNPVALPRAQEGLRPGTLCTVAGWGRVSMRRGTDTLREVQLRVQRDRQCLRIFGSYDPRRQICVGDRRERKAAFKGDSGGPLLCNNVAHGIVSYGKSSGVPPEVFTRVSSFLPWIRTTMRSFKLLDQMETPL

Row | Structure (SMILES) | inhibition [1] | Ki [6] [µM] | Ratio [7] | Kinact [8] [×10⁻³ /s] | further results
1 | CC(C)C(NC(=O)OCc1ccccc1)P(=O)(Oc1ccccc1)c1ccccc1 (stereo not drawn) | Active | 7.42 |  |  | inhibition [2]: Active; Ki [3]: 132 µM; inhibition [4]: Active; Ki [5]: 51 µM
2 | O=C(NC(Cc1ccccc1)P(=O)(Oc1ccccc1)Oc1ccccc1)OCc1ccccc1 (stereo not drawn) |  | 0.69 | 8.1 ×10³ /M/s | 5.63 | 
3 | CC(C)C(NC(=O)OCc1ccccc1)P(=O)(Oc1ccccc1)Oc1ccccc1 (stereo not drawn) |  |  |  |  | Ratio [9]: inactive; Ratio [10]: 200 M⁻¹ s⁻¹; Ki [5]: 2.96 µM; Kinact [11]: 0.59 ×10⁻³ /s
4 | O=C(NC(Cc1ccccc1)P(=O)(Oc1ccccc1)c1ccccc1)OCc1ccccc1 (stereo not drawn) | Active | 1.4 | 16.4 ×10³ /M/s | 23 | inhibition [12]: Active
5 | CC(C)CC(NC(=O)OCc1ccccc1)P(=O)(Oc1ccccc1)C(C)(C)C (stereo not drawn) | inactive |  |  |  | 
6 | CC(C)(C)P(=O)(Oc1ccccc1)C(NC(=O)OCc1ccccc1)c1ccccc1 (stereo not drawn) | inactive |  |  |  | 
7 | CCCP(=O)(Oc1ccccc1)C(NC(=O)OCc1ccccc1)C(C)C (stereo not drawn) | inactive |  |  |  | 
8 | CCCP(=O)(Oc1ccccc1)C(NC(=O)OCc1ccccc1)c1ccccc1 (stereo not drawn) | Active | 14.5 | 404 M⁻¹ s⁻¹ | 5.84 | 
9 | CCCP(=O)(Oc1ccccc1)C(CC(C)C)NC(=O)OCc1ccccc1 (stereo not drawn) | Active | 13 | 188 M⁻¹ s⁻¹ | 2.44 | 
10 | CC(C)C(NC(=O)OCc1ccccc1)P(=O)(Oc1ccccc1)C(C)(C)C (stereo not drawn) | inactive |  |  |  | 
11 | O=C(NC(c1ccccc1)P(=O)(Oc1ccccc1)c1ccccc1)OCc1ccccc1 (stereo not drawn) | Active | 0.46 | 3.4 ×10³ /M/s | 1.57 | 
12 | CC(C)CC(NC(=O)OCc1ccccc1)P(=O)(Oc1ccccc1)c1ccccc1 (stereo not drawn) | Active | 21.6 | 978 M⁻¹ s⁻¹ | 21.1 | 
